Measurements reported in ChEMBL document CHEMBL1154200, “Steroidal glycosides from Agave utahensis and their cytotoxic activity” (J Nat Prod, 2009).
In brackets after ≈: the same amount, converted by molar mass. Activity calls are given as the source filed them. No cut-off for these calls is given here.

Assays:
[1] = tested on: HL-60; test: Cytotoxicity against human HL60 cells at 10 ug/mL after 72 hrs by MTT assay
[2] = tested on: HL-60; test: Cytotoxicity against human HL60 cells after 72 hrs by MTT assay; format: functional, cell-based; settings: HL-60, 72 h
Outline: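 HL-60 cells kept in RPMI 1640 with heat-inactivated 10% FBS, penicillin and streptomycin. Seeded at 4 × 10^4 cells/mL and preincubated 24 h at 37 °C in air/CO2 (19:1). Sample added in EtOH-H2O (1:1) to final 0.1-10 µg/mL, vehicle alone in controls. Incubated 72 h more, growth read by modified MTT (Sargent and Taylor). IC50 taken from dose-response curve. Triplicate.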

[3] = tested on: HL-60; test: Induction of apoptosis in human HL60 cells by morphology study; format: functional, cell-based
[4] = tested on: HL-60; test: Induction of DNA fragmentation in human HL60 cells at 20 ug/ml after 18 hrs by agarose gel electrophoresis; format: functional, cell-based
Outline: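 HL-60 cells treated 18 h at 37 °C at 0, 10 or 20 µg/mL, with 10 µg/mL etoposide as reference. Genomic DNA extracted from 2 × 10^6 cells by kit with RNase A step. Run on 2% agarose in 40 mM Tris-acetate (pH 7.4) at 50 V for 1 h. Ladder pattern viewed under UV.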

[5] = tested on: HL-60; test: Induction of apoptosis in human HL60 cells assessed as caspase-3 activation at 20 ug/ml after 6 hrs; format: functional, cell-based
Outline: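 HL-60 cells (2 × 10^6) treated 6 h at 37 °C at 0, 10 or 20 µg/mL, with 10 µg/mL etoposide as reference, then lysed on ice. Lysate equivalent to 200 µg protein mixed with reaction buffer containing DEVD-pNA. Incubated 2 h at 37 °C, released pNA read at 405 nm. Mean ± SE of triplicates.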

SMILES	Activity [1]	IC50 [2] [µg/mL]	Activity [3]	further results
C[C@@H]1CC[C@@]2(OC1)O[C@H]1C[C@H]3[C@@H]4CC[C@@H]5C[C@@H](O[C@@H]6O[C@H](CO)[C@H](O)[C@H](O[C@@H]7O[C@H](CO)[C@@H](O)[C@H](O)[C@H]7O)[C@H]6O)CC[C@]5(C)[C@H]4CC(=O)[C@]3(C)[C@H]1[C@@H]2C	inactive			
C[C@@H]1CC[C@@]2(OC1)O[C@H]1C[C@H]3[C@@H]4CC[C@@H]5C[C@@H](O[C@@H]6O[C@H](CO)[C@H](O)[C@H](O[C@@H]7O[C@H](CO)[C@@H](O)[C@H](O)[C@H]7O)[C@H]6O)CC[C@]5(C)[C@H]4CC[C@]3(C)[C@H]1[C@@H]2C		7 (≈ 9.45 µM)	inactive	
C[C@@H]1CC[C@@]2(OC1)O[C@H]1C[C@H]3[C@@H]4CC[C@@H]5C[C@@H](O[C@@H]6O[C@H](CO)[C@H](O[C@@H]7O[C@H](CO)[C@@H](O)[C@H](O)[C@H]7O[C@@H]7O[C@H](CO)[C@@H](O)[C@H](O)[C@H]7O)[C@H](O)[C@H]6O)[C@@H](O)C[C@]5(C)[C@H]4CC[C@]3(C)[C@H]1[C@@H]2C	inactive			
C[C@@H]1CC[C@@]2(OC1)O[C@H]1C[C@H]3[C@@H]4CC[C@@H]5C[C@@H](O[C@@H]6O[C@H](CO)[C@H](O[C@@H]7O[C@H](CO)[C@@H](O)[C@H](O)[C@H]7O)[C@H](O)[C@H]6O[C@@H]6O[C@H](CO)[C@@H](O)[C@H](O)[C@H]6O)[C@@H](O)C[C@]5(C)[C@H]4CC[C@]3(C)[C@H]1[C@@H]2C	inactive			
C[C@@H]1CC[C@@]2(OC1)O[C@H]1C[C@H]3[C@@H]4CC[C@@H]5C[C@@H](O[C@@H]6O[C@H](CO)[C@@H](O[C@@H]7O[C@H](CO)[C@@H](O)[C@H](O)[C@H]7O)[C@H](O)[C@H]6O)CC[C@]5(C)[C@H]4CC[C@]3(C)[C@H]1[C@@H]2C		4.9 (≈ 6.61 µM)	Active	Activity [4]: Active; Activity [5]: Active
C[C@@H]1CC[C@@]2(OC1)O[C@H]1C[C@H]3[C@@H]4CC[C@@H]5C[C@@H](O[C@@H]6O[C@H](CO)[C@@H](O[C@@H]7O[C@H](CO)[C@@H](O)[C@H](O)[C@H]7O)[C@H](O)[C@H]6O)[C@@H](O)C[C@]5(C)[C@H]4CC[C@]3(C)[C@H]1[C@@H]2C	inactive			
C[C@@H]1CC[C@@]2(OC1)O[C@H]1C[C@H]3[C@@H]4CC[C@@H]5C[C@@H](O[C@@H]6O[C@H](CO)[C@@H](O[C@@H]7O[C@H](CO)[C@@H](O)[C@H](O)[C@H]7O)[C@H](O)[C@H]6O)CC[C@]5(C)[C@H]4CC(=O)[C@]3(C)[C@H]1[C@@H]2C	inactive			
C[C@@H]1CC[C@@]2(OC1)O[C@H]1C[C@H]3[C@@H]4CC[C@@H]5C[C@@H](O[C@@H]6O[C@H](CO)[C@H](O[C@@H]7O[C@H](CO)[C@@H](O)[C@H](O)[C@H]7O[C@@H]7O[C@H](CO)[C@@H](O)[C@H](O)[C@H]7O)[C@H](O)[C@H]6O)CC[C@]5(C)[C@H]4CC[C@]3(C)[C@H]1[C@@H]2C		4.9 (≈ 5.43 µM)	Active	Activity [5]: Active
CO[C@]1(CC[C@@H](C)CO[C@@H]2O[C@H](CO)[C@@H](O)[C@H](O)[C@H]2O)O[C@H]2C[C@H]3[C@@H]4CC[C@@H]5C[C@@H](O[C@@H]6O[C@H](CO)[C@@H](O[C@@H]7O[C@H](CO)[C@@H](O)[C@H](O)[C@H]7O)[C@H](O)[C@H]6O)CC[C@]5(C)[C@H]4CC[C@]3(C)[C@H]2[C@@H]1C	inactive			
